What all share (type): functional
Assay [1] has as its system Burkholderia cenocepacia. The assay is described as follows: Antimicrobial activity against Burkholderia cenocepacia 07-34 expressing beta-lactamase PenB1. The procedure, abridged:
(§1)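 MICs measured by broth microdilution and by Etest on clinical B. cenocepacia isolates grown for 18 h in Trypticase soy broth (30°C and 37°C). Susceptibility was read against CLSI guidelines.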

Assay [2] has as its system Burkholderia cenocepacia. The assay is described as follows: Antimicrobial activity against Burkholderia cenocepacia 07-34 expressing beta-lactamase PenB in presence of 4 ug/ml beta-lactamase inhibitor Tazobactam. The procedure, abridged:
(§2)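 Isolates were cultured for 18 h in Trypticase soy broth (30°C and 37°C), then tested by microdilution and Etest. […] MICs were interpreted using CLSI guidelines.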

Assay [3] deals with Burkholderia cenocepacia. Nature of the assay: Antimicrobial activity against Burkholderia cenocepacia 09-54 expressing beta-lactamase PenB2. The procedure, abridged:
as §1

Assay [4] deals with Burkholderia cenocepacia. The assay is described as follows: Antimicrobial activity against Burkholderia cenocepacia 09-54 expressing beta-lactamase PenB2 in presence of 4 ug/ml beta-lactamase inhibitor Tazobactam. An outline of the steps:
as §2

Assay [5] deals with Burkholderia cenocepacia. Nature of the assay: Antimicrobial activity against Burkholderia cenocepacia 212 expressing beta-lactamase PenB3. An outline of the steps: as §1
The test system of assay [6] is Burkholderia cenocepacia. The assay is described as follows: Antimicrobial activity against Burkholderia cenocepacia 212 expressing beta-lactamase PenB3 in presence of 4 ug/ml beta-lactamase inhibitor Tazobactam. An outline of the steps: as §2
The subject of assay [7] is Burkholderia cenocepacia. Nature of the assay: Antimicrobial activity against Burkholderia cenocepacia 5007902 expressing beta-lactamase PenB4. The procedure, abridged:
as §1

Assay [8] concerns Burkholderia cenocepacia. The assay is described as follows: Antimicrobial activity against Burkholderia cenocepacia 5007902 expressing beta-lactamase PenB4 in presence of 4 ug/ml beta-lactamase inhibitor Tazobactam. The procedure, abridged:
as §2

For assay [9], the system named is Escherichia coli. The assay is described as follows: Antimicrobial activity against Escherichia coli TOP10 harboring beta-lactamase PenB1. The procedure, abridged:
(§3)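 MICs by broth microdilution and Etest, interpreted per CLSI guidelines. Strains tested were host E. coli TOP10, and TOP10 carrying pBcSau13 (pBK-CMV vector, kanamycin-resistant) holding a Sau3AI fragment of B. cenocepacia 212 DNA that encodes PenB1.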

Assay [10] deals with Escherichia coli. Nature of the assay: Antimicrobial activity against Escherichia coli TOP10 harboring beta-lactamase PenB1 in presence of 4 ug/ml beta-lactamase inhibitor Tazobactam. The procedure, abridged:
(§4)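 E. coli TOP10 host, either plain or carrying the pBK-CMV clone pBcSau13 with the B. cenocepacia 212 insert. MICs by broth microdilution and Etest, read against CLSI guidelines.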

The test system of assay [11] is Escherichia coli. Nature of the assay: Antimicrobial activity against Escherichia coli TOP10. An outline of the steps:
as §3

Assay [12] concerns Escherichia coli. The assay is described as follows: Antimicrobial activity against Escherichia coli TOP10 in presence of 4 ug/ml beta-lactamase inhibitor Tazobactam. An outline of the steps:
as §4

Converted amounts (≈) assume the structure as drawn.

As usually defined, the MIC is the lowest concentration that inhibits growth of the organism. As to `CCN1CCN(C(=O)N[C@@H](C(=O)N[C@@H]2C(=O)N3[C@@H]2SC(C)(C)[C@@H]3C(=O)O)c2ccccc2)C(=O)C1=O` [PIPERACILLIN], the MIC in the assay with Burkholderia cenocepacia [1] amounted to 4 µg/mL (≈ 7.73 µM); in the assay with Burkholderia cenocepacia [2] it was 4 µg/mL; in the assay with Burkholderia cenocepacia [3], 512 µg/mL (≈ 989 µM); in the assay on Burkholderia cenocepacia [4], 256 µg/mL; against Burkholderia cenocepacia [5], 128 µg/mL (≈ 247 µM); in the assay with Burkholderia cenocepacia [6] it was 128 µg/mL. In addition, the MIC against Burkholderia cenocepacia [7] turned out to be 4 µg/mL (≈ 7.73 µM); with Burkholderia cenocepacia [8], 4 µg/mL; in the assay with Escherichia coli [9], 8 µg/mL (≈ 15.5 µM); in the assay with Escherichia coli [10] it was 4 µg/mL; against Escherichia coli [11] it was 2 µg/mL (≈ 3.86 µM); in the assay with Escherichia coli [12], 2 µg/mL.

The values above are taken from ChEMBL document CHEMBL1629643, “Naturally occurring Class A ss-lactamases from the Burkholderia cepacia complex” (Antimicrob Agents Chemother, 2009).
